ChEMBL document CHEMBL1128221 (J Med Chem, 1995)
Active and inactive are the calls of the source. The calls are words filed in the database; no cut-off is given here.

T1: Carboxypeptidase G2 (Pseudomonas aeruginosa (strain ATCC 15692 / PAO1 / 1C / PRS 101 / LMG12228)) (UniProt Q9I056)
T1 sequence (whole entry): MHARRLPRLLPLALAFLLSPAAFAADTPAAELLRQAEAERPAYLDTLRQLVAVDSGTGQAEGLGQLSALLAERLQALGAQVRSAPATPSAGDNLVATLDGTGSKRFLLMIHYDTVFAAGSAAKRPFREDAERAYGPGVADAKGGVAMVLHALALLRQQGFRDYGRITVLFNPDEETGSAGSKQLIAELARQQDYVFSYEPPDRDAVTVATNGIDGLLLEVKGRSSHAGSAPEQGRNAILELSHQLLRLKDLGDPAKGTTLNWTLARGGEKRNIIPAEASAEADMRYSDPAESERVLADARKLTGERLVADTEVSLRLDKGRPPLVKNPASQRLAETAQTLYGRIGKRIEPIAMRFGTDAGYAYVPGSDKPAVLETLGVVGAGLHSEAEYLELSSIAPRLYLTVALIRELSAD

B1: Carboxypeptidase G2 (Pseudomonas aeruginosa (strain ATCC 15692 / PAO1 / 1C / PRS 101 / LMG12228)), Q9I056 (protein)
chain: T1 sequence (whole entry)

Assays:
[1] = Half life was reported; assay type: ADME
Summary of the method: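 Hydrolysis of the chloroethyl mustard groups was measured in phosphate buffer, pH 7.4, at 37 °C. Products were separated by HPLC on a 25 cm ODS column. t1/2 was calculated with a standard kinetic program. The method was not applied to bromo, iodo or mesyl mustards.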

[2] = biological target: T1, Carboxypeptidase G2 (Pseudomonas aeruginosa (strain ATCC 15692 / PAO1 / 1C / PRS 101 / LMG12228)); experiment: Ratio of kcat/Km for carboxypeptidase G2 activity
Summary of the method: (§1)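 CPG2 cleavage of the glutamate oxycarbonyl/carbamoyl bond was followed spectrophotometrically. Prodrug and drug were scanned at 200–350 nm, and the wavelength of maximal absorbance difference was chosen. Initial rates of conversion were measured over a range of prodrug and CPG2 concentrations. KM and Vmax came from Michaelis–Menten fits. kcat was Vmax divided by the CPG2 concentration in the reaction.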

LoVo = experiment: Cytotoxicity against colorectal tumor cell line LoVo 1 hour after incubation.; assay type: functional, cell-based; conditions: Homo sapiens
Summary of the method: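 LoVo colorectal cells (2.5 × 10^3/well) were exposed to a range of prodrug or parent drug concentrations for 1 h, then washed. The cells were grown a further 3 days at 37 °C, fixed, and stained with sulforhodamine B to measure cellular protein. Treated wells were compared with untreated controls to give IC50. The ratio is prodrug IC50 over drug IC50.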

[3] = biological target: T1, Carboxypeptidase G2 (Pseudomonas aeruginosa (strain ATCC 15692 / PAO1 / 1C / PRS 101 / LMG12228)); experiment: (§2) Ability to act as substrate for Carboxypeptidase G2; summary of the method: as §1
[4] = biological target: T1, Carboxypeptidase G2 (Pseudomonas aeruginosa (strain ATCC 15692 / PAO1 / 1C / PRS 101 / LMG12228)); experiment: Ratio of kcat/Km for carboxypeptidase G2; Not substrate; summary of the method: as §1
[5] = biological target: T1, Carboxypeptidase G2 (Pseudomonas aeruginosa (strain ATCC 15692 / PAO1 / 1C / PRS 101 / LMG12228)); experiment: (§3) Ability to act as substrate for Carboxypeptidase G2; Not substrate; summary of the method: as §1
[6] = biological target: T1, Carboxypeptidase G2 (Pseudomonas aeruginosa (strain ATCC 15692 / PAO1 / 1C / PRS 101 / LMG12228)); experiment: (§4) Ability to act as substrate for Carboxypeptidase G2; unstable; summary of the method: as §1
[7] = biological target: T1, Carboxypeptidase G2 (Pseudomonas aeruginosa (strain ATCC 15692 / PAO1 / 1C / PRS 101 / LMG12228)); experiment: Ratio of kcat/Km for carboxypeptidase G2; unstable; summary of the method: as §1
[8] = substrate: O=C(O)CC[C@H](NC(=O)Nc1ccc(N(CCBr)CCBr)c(F)c1)C(=O)O; experiment: as §2; summary of the method: as §1
[9] = substrate: O=C(O)CC[C@H](NC(=O)Oc1ccc(N(CCBr)CCBr)cc1)C(=O)O; experiment: as §2; summary of the method: as §1
[10] = substrate: CC(C)c1cc(OC(=O)N[C@@H](CCC(=O)O)C(=O)O)ccc1N(CCCl)CCCl; experiment: as §2; summary of the method: as §1
[11] = substrate: O=C(O)CC[C@H](NC(=O)Nc1ccc(N(CCCl)CCCl)c(Cl)c1)C(=O)O; experiment: as §2; summary of the method: as §1
[12] = substrate: O=C(O)CC[C@H](NC(=O)Oc1ccc(N(CCCl)CCCl)cc1Cl)C(=O)O; experiment: as §2; summary of the method: as §1
[13] = substrate: O=C(O)CC[C@H](NC(=O)Oc1ccc(N(CCI)CCI)cc1)C(=O)O; experiment: as §2; summary of the method: as §1
[14] = substrate: N#Cc1cc(NC(=O)N[C@@H](CCC(=O)O)C(=O)O)ccc1N(CCCl)CCCl; experiment: as §2; summary of the method: as §1
[15] = substrate: O=C(O)CC[C@H](NC(=O)Nc1ccc(N(CCCl)CCCl)c(F)c1)C(=O)O; experiment: as §2; summary of the method: as §1
[16] = substrate: Cc1cc(N(CCCl)CCCl)ccc1OC(=O)N[C@@H](CCC(=O)O)C(=O)O; experiment: as §2; summary of the method: as §1
[17] = substrate: Cc1cc(OC(=O)N[C@@H](CCC(=O)O)C(=O)O)ccc1N(CCCl)CCCl; experiment: as §2; summary of the method: as §1
[18] = substrate: O=C(O)CC[C@H](NC(=O)Oc1ccc(N(CCCl)CCCl)c(F)c1)C(=O)O; experiment: as §4; summary of the method: as §1
[19] = substrate: O=C(O)CC[C@H](NC(=O)Oc1ccc(N(CCBr)CCBr)c(F)c1)C(=O)O; experiment: as §3; summary of the method: as §1
[20] = substrate: O=C(O)CC[C@H](NC(=O)Oc1ccc(N(CCI)CCI)c(F)c1)C(=O)O; experiment: as §3; summary of the method: as §1
[21] = substrate: O=C(O)CC[C@H](NC(=O)Oc1ccc(N(CCCl)CCCl)c(Cl)c1)C(=O)O; experiment: as §3; summary of the method: as §1

| Molecule | half-life [1] [min] | Ratio [2] | IC50 (LoVo) [µM] | k cat [3] [s⁻¹] | other results |
| --- | --- | --- | --- | --- | --- |
| Cc1cc(OC(=O)N[C@@H](CCC(=O)O)C(=O)O)ccc1N(CCCl)CCCl | 1.6 | 2.3 | 116 | 30 | – |
| O=C(O)CC[C@H](NC(=O)Nc1ccc(N(CCCl)CCCl)c(Cl)c1)C(=O)O | 2.8 | 7.8 | 330 | 9.4 | – |
| O=C(O)CC[C@H](NC(=O)Oc1ccc(N(CCBr)CCBr)c(F)c1)C(=O)O | – | – | 46.2 | – | Ratio [4]: inactive; k cat [5]: Not substrate |
| O=C(O)CC[C@H](NC(=O)Oc1ccc(N(CCI)CCI)c(F)c1)C(=O)O | – | – | 24.5 | – | Ratio [4]: inactive; k cat [5]: Not substrate |
| N#Cc1cc(NC(=O)N[C@@H](CCC(=O)O)C(=O)O)ccc1N(CCCl)CCCl | 61 | 1 | > 500 | 8.4 | – |
| O=C(O)CC[C@H](NC(=O)Oc1ccc(N(CCCl)CCCl)c(Cl)c1)C(=O)O | 1.7 | – | 9.4 | – | Ratio [4]: inactive; k cat [5]: Not substrate |
| CC(C)c1cc(OC(=O)N[C@@H](CCC(=O)O)C(=O)O)ccc1N(CCCl)CCCl | 2.2 | 0.2 | 36.7 | 12.6 | – |
| O=C(O)CC[C@H](NC(=O)Nc1ccc(N(CCCl)CCCl)c(F)c1)C(=O)O | 6.8 | 3.4 | > 500 | 9.3 | – |
| O=C(O)CC[C@H](NC(=O)Oc1ccc(N(CCBr)CCBr)cc1)C(=O)O | – | – | 9.4 | 60 | – |
| Cc1cc(N(CCCl)CCCl)ccc1OC(=O)N[C@@H](CCC(=O)O)C(=O)O | 33 | 0.6 | 437 | 13 | – |
| O=C(O)CC[C@H](NC(=O)Oc1ccc(N(CCI)CCI)cc1)C(=O)O | – | 14.8 | 47.2 | 29.5 | – |
| O=C(O)CC[C@H](NC(=O)Oc1ccc(N(CCCl)CCCl)cc1Cl)C(=O)O | 186 | 0.7 | 86.7 | 50.5 | – |
| O=C(O)CC[C@H](NC(=O)Nc1ccc(N(CCBr)CCBr)c(F)c1)C(=O)O | – | 2.7 | 298 | 14.5 | – |
| O=C(O)CC[C@H](NC(=O)Oc1ccc(N(CCCl)CCCl)c(F)c1)C(=O)O | 19 | – | 53 | – | k cat [6]: Unstable; Ratio [7]: Unstable |
| B1 | – | – | – | – | Km [8]: 5.4 µM; Km [9]: 6.2 µM; Km [10]: 56 µM; Km [11]: 1.2 µM; Km [12]: 76.5 µM; Km [13]: 2 µM; Km [14]: 8.3 µM; Km [15]: 2.7 µM; Km [16]: 23.5 µM; Km [17]: 13 µM; Km [18]: Unstable; Km [19]: Not substrate; Km [20]: Not substrate; Km [21]: Not substrate |
